# Neddyl block – inhibitors of cullin neddylation, primary screen, biochemical, TR-FRET, uHTS, NAE and Ubc12; NEDD8-conjugating enzyme Ubc12 (Homo sapiens) + NEDD8-activating enzyme E1 regulatory …; 360,000 compounds, 0.58% hits; inhibition, % at 25 µM; in the data active = inhibition above about 36%
# DSG3 Ab inh – inhibitors of pemphigus antibody binding to DSG3, primary screen, biochemical, bead-based, flow cytometry, scFv-GFP. 310,000 compounds, 0.48% hits. DSG3-coupled beads, scFv-anti-DSG3-GFP binding; active compounds read low. AID 588358, 2011. Desmoglein-3 (Homo sapiens), P32926. binding (percent of control), % at 10 µM;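 active = binding more than 3 SD below its plate's average and above zero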;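 also: hits lower antibody fragment binding to DSG3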
# Target sequence (P32926 whole entry, looked up, the tested form may be a part): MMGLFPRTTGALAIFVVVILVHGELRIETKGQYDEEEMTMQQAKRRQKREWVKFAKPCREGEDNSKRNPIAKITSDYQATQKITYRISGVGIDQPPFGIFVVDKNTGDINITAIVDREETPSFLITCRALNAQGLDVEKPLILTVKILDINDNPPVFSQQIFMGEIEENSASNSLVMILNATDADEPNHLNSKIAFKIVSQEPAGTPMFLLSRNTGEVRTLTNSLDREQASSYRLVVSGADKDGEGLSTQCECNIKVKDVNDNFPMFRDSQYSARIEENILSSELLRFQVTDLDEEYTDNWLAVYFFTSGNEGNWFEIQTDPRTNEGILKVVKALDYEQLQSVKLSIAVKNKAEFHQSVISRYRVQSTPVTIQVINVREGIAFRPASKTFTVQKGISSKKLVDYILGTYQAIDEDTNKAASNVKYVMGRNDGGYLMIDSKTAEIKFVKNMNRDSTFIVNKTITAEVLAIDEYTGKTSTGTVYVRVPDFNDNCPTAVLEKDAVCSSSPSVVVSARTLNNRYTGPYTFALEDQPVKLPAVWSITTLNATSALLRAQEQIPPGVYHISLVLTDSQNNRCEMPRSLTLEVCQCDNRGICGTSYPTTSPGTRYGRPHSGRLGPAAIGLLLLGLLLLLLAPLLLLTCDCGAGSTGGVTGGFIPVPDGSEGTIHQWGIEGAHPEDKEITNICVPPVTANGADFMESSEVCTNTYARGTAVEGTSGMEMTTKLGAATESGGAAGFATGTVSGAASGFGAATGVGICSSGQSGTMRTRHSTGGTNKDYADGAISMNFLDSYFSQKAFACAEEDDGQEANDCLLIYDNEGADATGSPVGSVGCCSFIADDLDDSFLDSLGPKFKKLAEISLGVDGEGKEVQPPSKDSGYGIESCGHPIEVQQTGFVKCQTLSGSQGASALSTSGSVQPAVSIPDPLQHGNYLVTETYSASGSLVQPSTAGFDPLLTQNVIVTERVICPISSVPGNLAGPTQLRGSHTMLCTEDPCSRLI
# Efflux pump inh – inhibitors of Candida efflux pumps in yeast, primary screen, S. cerevisiae, Nile Red, multiplex. S. cerevisiae Candida pump triplex. inhibition, % at 10 µM. 330,000 compounds, 0.44% hits. AID 485275, 2010;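 active = plate passing quality check with inhibition over a set limit, or well fluorescence over plate mean plus 4 SD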;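 also: Nile Red retained in pooled yeast measured as flow cytometry median fluorescence; 0% = buffer negative control and 100% = Enniatin B positive control; higher means more Nile Red kept so more efflux inhibition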
# Arrestin-AP2 inh – inhibitors of beta-arrestin/AP2 binding, primary screen, biochemical, GPCR trafficking, flow cytometry; beta-arrestin 1 C-terminal peptide binding to AP2 beta2-adaptin appendage (human); FITC-arrestin peptide / GST-AP2 beads; AP2 beta2 appendage carries R879A mutation; inhibition, % at 10 µM; 340,000 compounds, 0.31% hits; AID 504490, 2011;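 active = inhibition above a set limit, near 3 SD of compounds lacking own fluorescence, cut at about 54% in these data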;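 also: plate controls were DMSO wells for no effect and 5 µM unlabelled arrestin peptide for full effect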
#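 System: GST-tagged AP2 beta2-adaptin appendage (R879A) on 4 µm glutathione beads / Reagent: FITC-arrestin peptide, 50 nM / Detection: HyperCyt-sampled flow cytometry, FL1 channel, ex 488/em 535 nm / Timing: 12 min plus 1 h, RT / Buffer or medium: PBS plus Tween 20 (0.05%) and BSA (0.1%)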
# Neddyl inh conf – blockade of NEDD8 conjugation to cullin – biochemical, TR-FRET, single concentration, confirmation. calls only at 25 µM. TR-FRET cullin neddylation biochemical assay. 1,800 compounds, 13% hits. shares compounds with Neddyl block. AID 652217, 2013; in the data active = inhibition above about 40%;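 also: neddylation substrate is the cullin 1 ring ligase complex with SKP2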
# * hit, by the source's call; i = inactive; / = no result shown; + = active, no number. In the library only some 1.7% were active in any assay of this set; here they are far more common.
SMILES,Neddyl block,DSG3 Ab inh,Efflux pump inh,Arrestin-AP2 inh,Neddyl inh conf
COC(=O)c1ccccc1COn1c(=O)c[n+]([O-])c2ccccc21,31,94,0,-4,/
COCCNC(=O)c1cnn2c(C(F)F)cc(-c3ccccc3)nc12,41*,108,0,19,i
O=C(c1ccccc1F)N1CCN(c2ccccn2)CC1,10,107,0,1,/
COc1ccc2[nH]c(C(=O)O)c(NS(=O)(=O)c3ccc(OC)c(OC)c3)c2c1,44*,95,0,-1,+
COc1cccc(-c2ccc(C#N)c(OC(=O)c3ccc(Cl)cc3)n2)c1,41*,109,0,5,i
O=C(c1cc(-c2ccccc2)nn1-c1ccccc1)N1CCN(S(=O)(=O)c2c(F)cccc2F)CC1,-3,106,0,20,/
Cc1ccccc1COc1ccc(/C=N/NC(=O)c2nnn(-c3nonc3N)c2CN2CCC(C)CC2)cc1,18,/,0,-2,/
CCC(C)NC(=O)CN1c2cccc3cccc(c23)S1(=O)=O (centres undefined),42*,103,0,22,i
COc1cccc(/C=N/c2oc(-c3ccccc3)cc2C#N)c1O,46*,/,0,-5,i
CCOC(=O)[C@]12CCCC=C1N(Cc1ccco1)C(=O)[C@H](CC(=O)NCCCN1CCCC1=O)C2,1,/,/,/,/
Cn1c(N)c(C(=O)COC(=O)c2ccc(-c3ccccc3)cc2)c(=O)n(C)c1=O,-45,119,0,13,/
Oc1ccc2ccccc2c1CN1CCOCC1,27,93,0,7,/
Cc1cc(C)cc(N(CC(=O)NC2CCCC2)C(=O)C2(C)CC(=O)N=C3C=CC=CN32)c1 (centres undefined),52*,97,0,-26,+
COc1ccc(CCNC(=O)C2(C)CCC(=O)N2Cc2ccc(F)cc2Cl)cc1OC (centres undefined),52*,99,0,-4,i
Cc1ccc(-c2cc(-c3ccc(Cl)cc3)c(C#N)c(N)n2)o1,48*,103,0,8,/
O=c1c(Sc2ccccc2)c(C(F)(F)F)[nH]n1-c1ccccc1,1,97,0,7,/
CCOc1ccc(-c2csc(NC(=O)CSC3=NC(=O)CN3C(C)=O)n2)c2ccccc12,0,115,0,8,/
O=C(CCCCn1ccc(=O)[nH]c1=O)Nc1ccc(O)c(C(=O)O)c1,39*,96,/,-2,/
CCOCCCn1c(C)nc2c(c1=O)c1nc3ccccc3nc1n2CCC1=CCCCC1,45*,106,0,2,i
COc1cccc(N(C(=O)c2snc(C(N)=O)c2N)C(C(=O)NCc2ccccc2)c2ccc(O)cc2)c1 (centres undefined),52*,97,0,-10,+
Cc1ccc(NC(=O)NC2CCCc3ccccc32)cc1 (centres undefined),2,113,0,33,/
O=c1c2ccccc2sn1-c1nccs1,-36,28*,/,48,/
CC12CCC3c4ccc(O)cc4CCC3C1CC(O)C2O (centres undefined),-2,46*,0,-6,/
CC(=O)NCC1CCCN(Cc2cn(-c3ccccc3)nc2-c2ccc3c(c2)OCO3)C1 (centres undefined),40*,/,0,7,i
COc1ccc(NC(=O)CSc2nnc(-c3cccs3)n2-c2ccccc2)cc1,-292,77,0,-5,/
SMILES,Neddyl block,DSG3 Ab inh,Efflux pump inh,Arrestin-AP2 inh,Neddyl inh conf
O=C(O)Cn1nnc(-c2ccccc2)c1COc1ccccc1,12,/,/,/,/
Cn1c(=O)c2c(nc(N/N=C/c3ccc(OC(=O)c4ccco4)cc3)n2Cc2ccccc2Cl)n(C)c1=O,44*,111,-2,-1,i
O=C(Nc1cccc(S(=O)(=O)N2CCCCC2)c1)[C@@H]1CCCN1S(=O)(=O)c1ccccc1C(F)(F)F,-31,104,/,-16,/
Cc1ccc(C)c(SCC(=O)NC(=O)NC2CCCC2)c1,1,102,0,-3,/
COc1ccc(-c2oc3ncnc(NCCCN4CCOCC4)c3c2-c2ccc(OC)cc2)cc1,/,105,0,3,/
Cc1c(/C=C(\CC(=O)O)c2nc3ccccc3s2)cc(C#N)n1C,43*,96,0,-13,/
C=CCNC(=O)/C(C#N)=C/c1c(N2CCCCCC2)nc2ccccn2c1=O,48*,94,0,10,i
Cc1ccc(S(=O)(=O)NCCC(=O)Nc2nccs2)cc1,-2,95,0,20,/
CC1(C(=O)O)CCCN1C(=O)c1cc2ccccc2s1 (centres undefined),-16,/,/,/,/
CCCCC(=O)NC(c1ccco1)c1cc(Cl)c2cccnc2c1O (centres undefined),16,107,0,-16,/
COc1ccc(C(=O)Oc2ccc(C(=S)N3CCOCC3)cc2)cc1,-7,92,0,-52,/
Cc1cc(N2CCN(C)CC2)nc2ccc(NC(=O)CCC(=O)NCCC3=CCCCC3)cc12,45*,102,0,10,i
O=C(c1ccccc1)N(NC(=O)C(O)(c1ccccc1)c1ccccc1)c1cccc(F)c1,3,98,0,24,/
COc1ccc2cc(C(=O)N/N=C/c3cc(OC)c(OC)c(OC)c3)[nH]c2c1,43*,93,-1,5,+
COc1ccc(C(=O)Nc2ccncc2)cc1S(=O)(=O)N1CCOCC1,-16,/,0,-3,/
O=C(CN1C(=O)CCSc2ccccc21)Nc1ccccc1,-2,103,0,3,/
COCCn1c(SCC(=O)c2c(N)n(C3CC3)c(=O)[nH]c2=O)nc2ccccc21,1,102,0,7,/
O=C(COC(=O)/C=C/c1ccco1)NCc1ccc2c(c1)OCO2,-13,104,1,-2,/
COc1ccc(C)cc1NC(=O)c1nn(-c2ccccc2)cc1OC,49*,105,0,-2,i
COCCNC(=O)C(c1ccc(C)o1)N(C(=O)c1snc(C(N)=O)c1N)c1cccc(C)c1 (centres undefined),45*,106,0,30,i
O=C(CNC(=O)c1ccccc1Br)N/N=C/c1ccccc1O,40*,110,0,-9,i
Cc1nc(C(=O)O)nn1-c1ccc([N+](=O)[O-])cc1,-15,87,0,18,/
COc1ccc2cc(C(=O)COC(=O)COc3ccc4c(C)cc(=O)oc4c3)ccc2c1,-228,69*,0,-4,/
COc1ccc(-c2noc(CN(C)C(=O)c3ccc4c(c3)OCO4)n2)cc1,-3,/,0,18,/
Cc1c(C)c2ccc(OCC(=O)Nc3ccc(CN4CCOCC4)cc3)cc2oc1=O,52*,109,0,4,i
CCCOc1ccc2oc(=O)c3c(c2c1)CCCN3C(=O)CN1CCN(C(=O)c2ccco2)CC1,/,/,0,/,/

# Screening results as filed in PubChem.
